Source: PubChem BioAssay
Results filed as inconclusive are left out.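 How the source made its calls, unless noted: active means viability increase at or above a cutoff of the median across tested compounds plus 3 SD (cut at about 8.5% in these data, passing the limit was not always enough); inconclusive means some gains above the cutoff, reason not given; inactive means the rest.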

What was measured:
[1] = S. cerevisiae growth inhibition in permissive medium (OD615), pilot counter-assay for S. cerevisiae lifespan shortening project, permissive growth control (AID 705;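 active means growth inhibition above 25% in both replicates, a cutoff set 3 SD above the mean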); details: OD615, 24 h, at 10 µM, active compounds read high
Summary of the method: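 System: S. cerevisiae with engineered DeaD lifespan system / Measured by: absorbance (optical density) at 615 nm / Read-out: reduction in yeast growth (OD615) / Times: 4 h cell pre-growth, 24 h exposure at 30 °C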

[2] = S. cerevisiae growth inhibition in restrictive medium, OD615, pilot screen, restrictive growth control, yeast lifespan reduction project (AID 706;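 active means growth inhibition above a set limit, 3 SD over mean compound inhibition, in both replicates, cut at about 43% in these data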;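 further: modified DeaD lifespan yeast strain shifted to restrictive glucose medium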); details: OD615, 48 h, at 10 µM, active compounds read high
Summary of the method: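 System: Engineered S. cerevisiae DeaD strain | Buffer or medium: Glucose-based CSMM-D restrictive medium | Schedule: 4 h pre-incubation, 48 h exposure at 30 °C | Technique: Optical density at 615 nm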

[3] = doxorubicin toxicity protection in MRP-1 cells – H69AR cells, CellTiter-Glo, duplicate, MRP-1 activator project, pilot screen (AID 807); details: H69AR viability with doxorubicin, CellTiter-Glo luminescence; at 10 µM; active compounds read high;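 further: compound pretreatment 18-22 h then 72 h combined with doxorubicin; 0% = doxorubicin alone and 100% = vehicle without doxorubicin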
[4] = viability of HCT116 without oncogenic beta-catenin – human colon tumor cells, pilot screen (AID 823;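 active means cell viability at or below a set limit in both duplicate runs, the limit being the all-compound median minus 4 SD, cut at about 23% in these data, passing the limit was not always enough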;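 further: 0% = wells killed by 20 µM Hyamine and 100% = untreated DMSO cell wells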); details: HCT116 beta-catenin knockout viability, CellTiter-Glo, 60 h; at 10 µM; active compounds read low
[5] = viability of PTEN-null HCT116 cells – cell-based, HCT116 clonal line, CellTiter-Glo, pilot screen (AID 824;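 active means viability at or below 27.92% in each of two runs, the all-compound median minus 4 SD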;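 further: 0% = 20 µM Hyamine control and 100% = vehicle cell control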); details: HCT116 PTEN-deleted viability, 60 h, at 10 µM, active compounds read low
[6] = RAM pathway blockade in budding yeast – dse1pr::URA3 reporter, 5-FOA selection, pilot screen (AID 869;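 active means inhibition over a set limit, the all-compound mean plus 3 SD, in both replicate runs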;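 further: 0% = DMSO wells with no growth and 100% = 10 µM 1-NA-PP1 with full growth; RAM network block rescues cells from 5-FOA so hits raise OD615 growth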); details: S. cerevisiae dse1pr::URA3 5-FOA growth, OD615, 2 d; at 10 µM; active compounds read high; strain carries analog-sensitive mutant Cbk1 kinase
[7] = RAM signaling pathway blockade in yeast – S. cerevisiae, Pdr1DBD-CYC8 efflux-inhibited sensitized strain, primary screen (AID 1298;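 active means RAM network inhibition above 8.4% in each of two replicates, 3 SD over the compound average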;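 further: 0% = DMSO untreated cells without growth and 100% = 10 µM 1-NA-PP1 full growth; higher means more yeast growth rescued from 5-FOA killing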); details: S. cerevisiae cbk1-as DSE1-URA3 strain, 5-FOA growth OD615, 2 d; at 50 µM; active compounds read high

Cn1c(NC(=O)C2CC2)cc(=O)n(C)c1=O
inactive: growth inhibition [1] 0.21% | growth inhibition [2] 1.9% | viability increase [3] -0.62% | viability [4] 99% | viability [5] 104% | inhibition [6] 1.01% | RAM network inhibition [7] -1.84%

COc1ccccc1N(CC(N)=O)S(=O)(=O)c1ccc(C)cc1
inactive: growth inhibition [1] 0.675% | growth inhibition [2] -2.73% | viability increase [3] -1.48% | viability [4] 98.2% | viability [5] 98% | inhibition [6] 0.21% | RAM network inhibition [7] 3.22%

CSC1=N/C(=C\c2ccc(C)o2)C(=O)S1
inactive: growth inhibition [1] -2.35% | growth inhibition [2] 1.15% | viability increase [3] -2.31% | viability [4] 104% | viability [5] 102% | inhibition [6] 0.93% | RAM network inhibition [7] -0.21%

COc1ccccc1NC(=O)Cn1c(=O)n2nc(C)nc2c2ccccc21
inactive: growth inhibition [1] -11% | growth inhibition [2] -16.9% | viability increase [3] -4.08% | viability [4] 102% | viability [5] 90.3% | inhibition [6] 1.47% | RAM network inhibition [7] 2.31%

O=C(CSc1nc2cc(Cl)ccc2s1)c1ccco1
inactive: growth inhibition [1] -10.9% | growth inhibition [2] 11.2% | viability increase [3] -4.44% | viability [4] 95% | viability [5] 93.8% | inhibition [6] -0.07% | RAM network inhibition [7] -1.19%

Cc1csc2nc(CNC(=O)CCC(=O)O)cn12
inactive: growth inhibition [1] -8.41% | growth inhibition [2] -2.59% | viability increase [3] -0.98% | viability [4] 101% | viability [5] 99.5% | inhibition [6] 1.4% | RAM network inhibition [7] 2.71%

CCCCS(=O)CC(COCc1ccccc1)OC(=O)CSc1nc(C)cc(C)n1 (configuration not stated)
inactive: growth inhibition [1] -8.16% | growth inhibition [2] -22% | viability increase [3] -1.32% | viability [4] 97.6% | viability [5] 94.7% | inhibition [6] 0.95% | RAM network inhibition [7] 3.07%

CCNS(=O)(=O)c1ccc(NC(=O)c2cccnc2)cc1
inactive: growth inhibition [1] 1.24% | growth inhibition [2] 8.7% | viability increase [3] 0.48% | viability [4] 95% | viability [5] 99.6% | inhibition [6] 1.61% | RAM network inhibition [7] 6.74%

O=C1c2ccccc2C(O)N1Cc1ccccc1Cl (configuration not stated)
inactive: growth inhibition [1] -1.72% | growth inhibition [2] -0.325% | viability increase [3] -1.74% | viability [4] 93.7% | viability [5] 81.2% | inhibition [6] 2.76% | RAM network inhibition [7] 1.48%

CSc1cccc(NC(=O)CN2C(=O)c3ccccc3S2(=O)=O)c1
inactive: growth inhibition [1] -2.94% | growth inhibition [2] 3.68% | viability increase [3] -0.41% | viability [4] 106% | viability [5] 101% | inhibition [6] 0.095% | RAM network inhibition [7] 0.05%

COc1ccccc1N1CSC2=C(C#N)C(c3ccc(SC)cc3)CC(=O)N2C1 (configuration not stated)
inactive: growth inhibition [1] -1.16% | growth inhibition [2] 15.8% | viability increase [3] -5.15% | viability [4] 102% | viability [5] 94.7% | inhibition [6] 1.7% | RAM network inhibition [7] 3.52%

Cn1c(SCc2c(F)cccc2Cl)nnc1-c1cnccn1
inactive: growth inhibition [1] 3.5% | growth inhibition [2] 9.8% | viability increase [3] -0.67% | viability [4] 96.5% | viability [5] 93.8% | inhibition [6] 1.94% | RAM network inhibition [7] 5.07%

Cn1c(C(=O)N2CCCCCC2)cc2c(=O)n(C)c3ccccc3c21
inactive: growth inhibition [1] -8.92% | growth inhibition [2] -2.14% | viability increase [3] -3.27% | viability [4] 94.9% | viability [5] 92.3% | inhibition [6] 1.33% | RAM network inhibition [7] 4.52%

COc1ccc(OCCSc2nnc(-c3ccccc3)n2N)cc1
inactive: growth inhibition [1] -2.49% | growth inhibition [2] -12.7% | viability increase [3] 0.25% | viability [4] 89.8% | viability [5] 92.5% | inhibition [6] 1.27% | RAM network inhibition [7] 5.07%

O=C1c2ccccc2C(=O)N1CCc1nc2ccccc2c(=O)n1Cc1ccco1
inactive: growth inhibition [1] -8.88% | growth inhibition [2] -1.42% | viability increase [3] -3.47% | viability [4] 89.7% | viability [5] 88.6% | inhibition [6] 1.29% | RAM network inhibition [7] 1.59%

O=C(NC1CCCCCC1)c1nnc(Cc2ccc(Cl)cc2)o1
inactive: growth inhibition [1] -12.1% | growth inhibition [2] 0.195% | viability increase [3] 2.9% | viability [4] 95.2% | viability [5] 94.5% | inhibition [6] 1.31% | RAM network inhibition [7] 2.19%

COc1ccccc1CNC(=O)CS(=O)Cc1nc(-c2ccccc2C)oc1C (configuration not stated)
inactive: growth inhibition [1] -4.17% | growth inhibition [2] 12.7% | viability increase [3] -0.18% | viability [4] 101% | viability [5] 93.4% | inhibition [6] 1.66% | RAM network inhibition [7] 2.33%

O=C(NCc1cn2ccccc2n1)c1ccc(Br)o1
inactive: growth inhibition [1] -7.75% | growth inhibition [2] -0.96% | viability increase [3] -1.31% | viability [4] 96.5% | viability [5] 92.3% | inhibition [6] 2.42% | RAM network inhibition [7] 3.98%

CCOC(=O)C1CCCCN1C(=O)CCc1c(C)nc2cc(-c3ccccc3)nn2c1C (configuration not stated)
inactive: growth inhibition [1] 4.13% | growth inhibition [2] -4.46% | viability increase [3] 1.11% | viability [4] 52.9% | viability [5] 78% | inhibition [6] 1.38% | RAM network inhibition [7] -2.1%

CCOCCCNC(=O)C(NC(=O)CC1NC(=O)NC1=O)c1ccc(Cl)cc1 (configuration not stated)
inactive: growth inhibition [1] -4.46% | growth inhibition [2] 1.68% | viability increase [3] 0.89% | viability [4] 107% | viability [5] 96.1% | inhibition [6] 2.61% | RAM network inhibition [7] 1.81%

O=C(O)CC1C(=O)NCCN1Cc1ccc(F)c(F)c1 (configuration not stated)
inactive: growth inhibition [1] -11.2% | growth inhibition [2] 3.21% | viability increase [3] -1.31% | viability [4] 99.4% | viability [5] 88.2% | inhibition [6] 3.32% | RAM network inhibition [7] -0.21%

CC(=O)NC(CCS(C)(=O)=O)C(=O)Nc1ccc2c(c1)OCO2 (configuration not stated)
inactive: growth inhibition [1] -0.69% | growth inhibition [2] -1.89% | viability increase [3] -0.58% | viability [4] 109% | viability [5] 95.5% | inhibition [6] 0.175% | RAM network inhibition [7] 2.15%

O=C(Cc1ccccc1)Nc1c(C(=O)N2CCOCC2)cnn1-c1ccccc1
inactive: growth inhibition [1] 6.39% | growth inhibition [2] -23.4% | viability increase [3] -1.59% | viability [4] 93.5% | viability [5] 97% | inhibition [6] 1.21% | RAM network inhibition [7] 1.24%

COC(=O)c1ccccc1NC(=O)CS(=O)(=O)Cc1nc(-c2ccc(C)cc2)oc1C
inactive: growth inhibition [1] -9.1% | growth inhibition [2] -21.8% | viability increase [3] -2.52% | viability [4] 93.5% | viability [5] 87.8% | inhibition [6] 4.7% | RAM network inhibition [7] 4.03%

COC(=O)c1ccc(NC(=O)CNC(=O)C2CCCCC2)cc1
inactive: growth inhibition [1] -0.115% | growth inhibition [2] -0.73% | viability increase [3] -0.57% | viability [4] 98.4% | viability [5] 88.1% | inhibition [6] 0.625% | RAM network inhibition [7] 1.94%

COc1ccc(-c2nnc(NC(=O)C(C)C)s2)c(OC)c1
inactive: growth inhibition [1] -18.6% | growth inhibition [2] -10.3% | viability increase [3] -2.16% | viability [4] 96% | viability [5] 88.8% | inhibition [6] 4.28% | RAM network inhibition [7] 9.53%

Cc1cc(=O)oc2c(N)c(O)ccc12
inactive: growth inhibition [1] -4.57% | growth inhibition [2] -11.6% | viability increase [3] -4.95% | viability [4] 101% | viability [5] 98.5% | inhibition [6] 0.53% | RAM network inhibition [7] 1.88%

CC(CCc1ccccc1)NC(=O)c1nnc(Cc2ccc(F)cc2)o1 (configuration not stated)
inactive: growth inhibition [1] -3.78% | growth inhibition [2] 7.46% | viability increase [3] 0% | viability [4] 95.2% | viability [5] 95.2% | inhibition [6] 0.95% | RAM network inhibition [7] 1.1%

CCn1c(C2CC(=O)N(c3cc(C)cc(C)c3)C2)nc2ccccc21 (configuration not stated)
inactive: growth inhibition [1] -6.28% | growth inhibition [2] -7% | viability increase [3] -4.36% | viability [4] 87% | viability [5] 85% | inhibition [6] 1.13% | RAM network inhibition [7] 4.85%

O=C(CCN1C(=O)c2ccccc2C1=O)OCn1nnc2ccccc2c1=O
inactive: growth inhibition [1] -14.7% | growth inhibition [2] -15.3% | viability increase [3] -0.15% | viability [4] 107% | viability [5] 100% | inhibition [6] 4.12% | RAM network inhibition [7] 2.39%

COc1ccc(C(=O)N2CCN(C(=O)c3ccco3)CC2)cc1
inactive: growth inhibition [1] 1.98% | growth inhibition [2] 6.93% | viability increase [3] -2.64% | viability [4] 100% | viability [5] 98.8% | inhibition [6] 1.56% | RAM network inhibition [7] 4.49%

COc1ccc(NC2=CC(=O)CC(C)(C)C2)cc1OC
inactive: growth inhibition [1] -5.52% | growth inhibition [2] -8.65% | viability increase [3] -3.58% | viability [4] 96.8% | viability [5] 89.2% | inhibition [6] 0.975% | RAM network inhibition [7] 0.37%

O=C(Cn1cnc2c(nnn2-c2ccccc2)c1=O)NCc1ccco1
inactive: growth inhibition [1] 1.43% | growth inhibition [2] 3.14% | viability increase [3] -3.77% | viability [4] 104% | viability [5] 89.8% | inhibition [6] 0.32% | RAM network inhibition [7] 0.83%

O=C1C=C(N(CCO)CCO)C2(CCCCC2)O1
inactive: growth inhibition [1] -14.1% | growth inhibition [2] -18.7% | viability increase [3] -1.83% | viability [4] 90.1% | viability [5] 96% | inhibition [6] 1.23% | RAM network inhibition [7] 2%

COc1ccc(OC)c2[nH]c(=O)c(CCNC(=O)C(C)(C)C)cc12
inactive: growth inhibition [1] -5.16% | growth inhibition [2] -4.56% | viability increase [3] 1.19% | viability [4] 105% | viability [5] 102% | inhibition [6] 0.23% | RAM network inhibition [7] 0.89%

COc1ccc(N2CCN(C(=O)C3CCCN(S(=O)(=O)c4cccc5cccnc45)C3)CC2)cc1 (configuration not stated)
inactive: growth inhibition [1] 7.46% | growth inhibition [2] -2.35% | viability increase [3] -3.75% | viability [4] 69.6% | viability [5] 68.2% | inhibition [6] 0.045% | RAM network inhibition [7] 2.71%
